Screens: PubChem, The Scripps Research Institute Molecular Screening Center
5HT1E ag: activates the human 5-HT1E serotonin receptor; actives 0.69% (n = 65,000); AID 574; CHO 5-HT1E Ga15 NFAT-bla reporter, FRET; 0% DMSO wells, 100% control agonist wells; P28566; activation, % at 6 µM;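 active = activation above a set limit, the screen-wide mean activation plus 3 SD, cut at about 8.5% in these data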
5HT1a ag: activates the human 5-HT1a serotonin receptor | actives 0.56% (n = 65,000) | activation, % at 10 µM | AID 567 | CHO 5-HT1a Ga15 NFAT-bla reporter, FRET ratio; 0% basal, 100% maximal reference agonist;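 active = activation above the screen-wide mean activation plus 3 SD, cut at about 19% in these data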
S1P3 agonist: agonists of human S1P3 receptor; actives 0.1% (n = 60,000); activation, % at 4.5 µM; S1P3 NFAT-BLA reporter cells, agonism, FRET ratio; relative to 1 µM S1P, basal subtracted; Q99500;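 active = activation above the screen-wide mean plus 3 SD, cut at about 4.5% in these data, passing the limit was not always enough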
Target sequence (Q99500 whole entry, looked up): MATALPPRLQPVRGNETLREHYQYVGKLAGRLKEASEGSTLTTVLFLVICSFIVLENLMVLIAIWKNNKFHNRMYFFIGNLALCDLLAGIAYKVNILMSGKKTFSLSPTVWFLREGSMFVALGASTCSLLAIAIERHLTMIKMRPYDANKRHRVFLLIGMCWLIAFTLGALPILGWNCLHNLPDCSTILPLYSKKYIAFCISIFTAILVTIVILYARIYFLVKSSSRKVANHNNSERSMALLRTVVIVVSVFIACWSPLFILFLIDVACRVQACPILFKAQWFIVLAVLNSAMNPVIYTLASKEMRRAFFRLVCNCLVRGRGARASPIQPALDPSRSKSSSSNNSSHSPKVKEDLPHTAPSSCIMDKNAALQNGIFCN
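Benchmarks: high control 1 µM S1P / System: stable CHO line with human S1P3, Gα16, NFAT-BLA reporter / Dosing: single compound concentration, 4.5 µM final / Timing: 4 h compound at 37 °C, 2 h substrate at RT / Measured by: FRET β-lactamase substrate fluorescence, excitation 405 nm, 460/535 nm emission ratio, background-subtracted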
5-HT1A blocker: 5-HT1a (human) receptor antagonism; P08908; CHO 5-HT1a Ga15 NFAT-bla reporter, antagonist mode; inhibition, % at 10 µM; actives 0.68% (n = 62,000); AID 612;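 active = inhibition above the mean of all tested compounds plus 3 SD, cut at about 43% in these data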;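 also: receptor stimulated by 5-CT agonist at 100 nM near EC80; beta-lactamase reporter measured by ratiometric fluorescence of a cleavable substrate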
S1P1 ag-PAM: activates or potentiates agonism at human S1P1 receptor. S1P1 CRE-bla cells, forskolin, beta-lactamase FRET, potentiator mode; S1P1 agonist co-added at EC20, 2 nM; 100% = saturating reference agonist, 0% = basal. activation, % at 9.5 µM. P21453. AID 449. actives 0.57% (n = 56,000);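 active = activation above a cutoff set at the mean activation of all tested compounds plus 3 SD, cut at about 54% in these data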;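 also: forskolin at 4 µM as EC80 and the EC20 agonist is SEW2871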
5HT1E antag: antagonists of human 5-HT1E serotonin receptor | P28566 | CHO 5-HT1E Ga15 NFAT-bla reporter, FRET, antagonist | inhibition, % at 6 µM | actives 0.99% (n = 65,000);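 active = inhibition above a set limit, the mean inhibition across every tested compound plus 3 SD, cut at about 29% in these data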;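 also: signal is the 460 over 535 nm emission ratio of beta-lactamase substrate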
Large screens that a line does not name were inactive. Shown are actives, neighbours in structure and some others; about 3% of the full set was active somewhere.

O=C(O)CCC(=O)N1CCN(c2ccccn2)CC1	none
Cc1onc(-c2ccccc2Cl)c1C(=O)N1CCN(c2cccc(Cl)c2)CC1	5HT1E antag 29
CCC(CC)C(=O)Nc1cc(C)cc(C)c1	none
CC(=O)Nc1ccc2nc(-c3cccnc3)[nH]c2c1	5HT1E ag 17 (no result: S1P3 agonist, S1P1 ag-PAM)
COc1cc2c(cc1OC)-c1cc(NC3CCCCCCC3)nc(=O)n1CC2	5HT1E antag 52.0
COc1ccc(-c2ccc(SCC(=O)N3CCCC3)nn2)cc1OC	5HT1E antag 30
Cc1ccc(C)c(N2CCN(c3cc(C)nc4nnnn34)CC2)c1	none
O=C(CSc1nnc(CNc2ccccc2)o1)N1CCc2ccccc21	none
Cc1cc(N2CCC(C)CC2)n2ncc(-c3ccccc3)c2n1	none
O=C(NCCOC(=O)c1ccncc1)c1ccccc1	none
Cc1nonc1NC(=O)Nc1cccnc1	none
CCOc1ccc(N2C(=O)c3cccnc3C2Nc2ccc(C)cc2)cc1 (configuration not stated)	none
Cc1ccc(C(C)C)c(OCc2ccc(-c3nnco3)cc2)c1	S1P1 ag-PAM 98
COc1cc2c(cc1OC)-c1cc(NC3CC3)nc(=O)n1CC2	none
O=C(c1cccc2ccccc12)N1CCN(CC2CC=CCC2)CC1 (configuration not stated)	none
O=C(CN(C(=O)CSc1nnc(COc2ccccc2)o1)c1ccc(F)cc1)NC1CCCC1	5HT1a ag 40
c1ccc2[nH]c(CSc3ncnc4c3oc3ccccc34)nc2c1	5HT1E antag 38.0
CCOc1ncccc1C(=O)Nc1ccccc1C(=O)NCc1ccc2c(c1)OCO2	none
CCOc1ccccc1OCCCCCc1c(C)n[nH]c1C	S1P1 ag-PAM 88.8
CC(C)OC(=O)CSc1nnc(-c2cccnc2)n1N	5HT1E antag 29
O=C(c1noc2c1CCCC2)N1CCN(C(c2ccccc2)c2ccccc2)CC1	none
Cc1[nH]c2ccccc2c1C(=O)CN1CCCCC1CCO (configuration not stated)	none
Cc1noc(C)c1CSc1nc2ccccc2c(=O)n1-c1ccccc1	none
COc1ccccc1N1CCN(C(=O)CSc2ncccc2-c2nc3ccccc3[nH]2)CC1	5HT1E ag 21.8 (no result: S1P3 agonist, S1P1 ag-PAM)
Cc1cc(NCCN2CCOCC2)n2nc(C)c(-c3ccc(Cl)cc3)c2n1	5HT1E antag 32
Cc1cccc(N2CC34C=CC(O3)C(C(=O)O)C4C2=O)c1 (configuration not stated)	none
Cc1nnc(SCC(=O)Nc2sccc2C(N)=O)n1Cc1ccccc1	none
CC(=O)Nc1ccc(S(=O)(=O)N2CCSC2c2ccccc2Cl)cc1 (configuration not stated)	5HT1E antag 35.2
COc1ccc(-n2c(SCCC#N)nnc2-c2cc(Cl)ccc2OC)cc1Cl	none
CCOC(=O)C1CCN(C(=O)Cn2cc(C(=O)C3CC3)c3ccccc32)CC1	none
COc1cc2c(cc1OC)-c1cc(NC3CCCCC3)nc(=O)n1CC2	5HT1E antag 36.1
COc1cccc(N(C(=O)c2cccs2)c2nc3ccccc3s2)c1	none
N#Cc1c(NC(=O)CSC2=NCCS2)sc2c1CCCC2	none
COc1ccc2[nH]c3c(N4CCN(Cc5ccc6c(c5)OCO6)CC4)ncnc3c2c1	5HT1E antag 29 (no result: 5-HT1A blocker)
Cc1cc(-c2ccco2)c(C#N)c2nc3ccccc3n12	none (no result: S1P3 agonist, S1P1 ag-PAM)
CC(C)OC(=O)CSc1nnc(-c2cccnc2)n1Cc1ccccc1	none
CCn1c2ccccc2c2nc3cc(OC)c(OC)cc3nc21	5HT1E antag 45
N#Cc1nc(-c2ccc(OCc3ccccc3)cc2)oc1NCc1cccnc1	S1P1 ag-PAM 60
CS(=O)(=O)N(CC(=O)Nc1cccnc1)c1ccc2c(c1)OCO2	none (no result: S1P1 ag-PAM)
Cc1ccc(C2=Nc3ccccc3NC(C)(c3ccc(C)o3)C2)o1 (configuration not stated)	5HT1E ag 17, 5-HT1A blocker 49
CCOC(=O)c1ccccc1NC(=O)c1cc(S(=O)(=O)N2CCOCC2)ccc1F	5HT1E antag 29
COc1ccc(C(=O)COC(=O)CCN=C2NS(=O)(=O)c3ccccc32)cc1OC	5HT1E ag 20
O=C(CSc1n[nH]c(-c2ccccc2)n1)c1ccccc1	none
CCOC(=O)CSC(C)C(=O)Nc1nnc(C(C)C)s1 (configuration not stated)	none
Cc1ccc(-c2nc(CN(C)C)cc(CN(C)C)c2O)cc1	none
CCOC(=O)c1c(C)[nH]c(C(=O)COC(=O)c2oc3ccc(OC)cc3c2C)c1C	5HT1E ag 35
O=C(O)Cn1c(SC2CCCCC2)nc2ccccc21	5HT1a ag 19
Cc1noc(C)c1CSc1nc2[nH]ncc2c(=O)n1-c1ccccc1	5HT1E antag 51.8 (no result: S1P1 ag-PAM)
O=C(NCc1ccccc1)C1CCCN(C(=O)Nc2ccccc2)C1 (configuration not stated)	none
CC(=O)NC1C(=O)N(CCc2ccccc2)c2ccccc21 (configuration not stated)	5HT1E ag 14
CCN(CC)CCCNC(=O)C1c2ccccc2C(=O)N(C)C1c1ccc(OC)cc1 (configuration not stated)	none (no result: S1P3 agonist, S1P1 ag-PAM)
CN(C)c1nc(N)nc(CSc2n[nH]c(-c3ccccc3)n2)n1	5HT1E antag 30
O=C(Nc1ccc(S(=O)(=O)NCc2ccco2)cc1)c1ccc2ccccc2n1	5-HT1A blocker 49.2, S1P1 ag-PAM 96.5
O=C(Nc1nccs1)c1cc(S(=O)(=O)N2CCOCC2)ccc1Cl	none (no result: S1P3 agonist, S1P1 ag-PAM)
Cc1nc(N2CCN(Cc3nc4ccccc4[nH]3)CC2)c2oc3ccccc3c2n1	5HT1E ag 27.8, 5HT1E antag 31.5 (no result: S1P3 agonist, S1P1 ag-PAM)
C=CCn1c2ccccc2c2nnc(SCc3ccc4nonc4c3)nc21	none
Clc1cccc(-c2nnc(SCc3nc4ccccc4[nH]3)n2Cc2ccco2)c1	none
OC1CCCN(c2c3c(nc4cc(-c5cccc(Cl)c5)nn24)CCC3)C1 (configuration not stated)	5HT1E antag 38 (no result: S1P3 agonist, S1P1 ag-PAM)
CCOC(=O)N1CCN(S(=O)(=O)c2ccc(F)c(C(=O)Nc3cccc(C)c3C)c2)CC1	none
